Results from ChEMBL document CHEMBL4020714, “Design, synthesis, and evaluation of curcumin derivatives as Nrf2 activators and cytoprotectors against oxidative death” (Eur J Med Chem, 2017).
The source made the active and inactive calls. The calls are words filed in the database; no cut-off is given here.

Columns and labels:
[1] = biological target: T1, Nuclear factor erythroid 2-related factor 2 (Homo sapiens) (UniProt Q16236); experiment: Activation of Nrf2 in human HepG2 cells assessed as cytoprotection against t-BHP-induced oxidative cell death at 5 uM incubated for 24 hrs followed by compound removal with subsequent incubation with 900 uM of t-BHP for 6 hrs by MTT assay; type: cell-based
T1 sequence (whole entry): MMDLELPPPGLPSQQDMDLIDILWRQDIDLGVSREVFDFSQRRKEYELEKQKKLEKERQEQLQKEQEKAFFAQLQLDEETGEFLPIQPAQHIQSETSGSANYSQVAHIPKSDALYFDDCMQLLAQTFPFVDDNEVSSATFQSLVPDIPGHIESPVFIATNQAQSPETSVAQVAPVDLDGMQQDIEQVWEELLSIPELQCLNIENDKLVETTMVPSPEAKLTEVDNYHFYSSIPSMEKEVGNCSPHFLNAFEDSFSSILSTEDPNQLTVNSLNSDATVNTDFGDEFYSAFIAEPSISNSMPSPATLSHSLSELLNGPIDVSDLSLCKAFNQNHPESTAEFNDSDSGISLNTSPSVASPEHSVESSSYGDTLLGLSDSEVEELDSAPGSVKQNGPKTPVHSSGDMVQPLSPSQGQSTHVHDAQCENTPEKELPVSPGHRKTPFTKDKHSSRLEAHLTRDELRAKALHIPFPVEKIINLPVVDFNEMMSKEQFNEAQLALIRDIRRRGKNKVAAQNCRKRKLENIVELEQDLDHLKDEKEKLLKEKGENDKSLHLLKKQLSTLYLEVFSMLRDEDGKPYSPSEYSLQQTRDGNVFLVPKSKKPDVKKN
Procedure, shortened: (§1)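 HepG2 cells (5×10^3/well) seeded and grown 24 h in 1640 medium with 10% FBS at 37 °C and 5% CO2. Compound is added for 24 h, then removed, and cells are challenged with 900 μM t-BHP for 6 h at 37 °C. MTT (0.5 mg/mL) is added for 4 h, formazan dissolved in DMSO, and absorbance read at 570 nm. Where used, inhibitors are added 1 h before compound. Mean ± SD of three independent experiments.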

HepG2 = experiment: Cytotoxicity against human HepG2 cells assessed as reduction in cell viability at 5 uM after 24 hrs by MTT assay; type: cell-based; settings: hepg2, 24 h
Procedure, shortened: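 MTT viability in HepG2 cells (5×10^3/well) after 24 h exposure to compound at 5 μM. Formazan dissolved in DMSO and absorbance read at 570 nm. Mean ± SD of three independent experiments.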

[2] = Stability of the compound in PBS at 40 uM at pH 7.4 at 25 degC measured for 30 mins by UV-Vis spectrophotometric analysis; type: physicochemical; settings: buffer, pH 7.4, 0.5 h
Procedure, shortened: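 Compound at 40 μM in PBS (pH 7.4) at 25 °C. UV-visible absorption spectra recorded every 2 min for 30 min against blanks of solution plus DMSO.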

[3] = biological target: T1, Nuclear factor erythroid 2-related factor 2 (Homo sapiens); experiment: Activation of Nrf2 in human HepG2 cells assessed as increase in GCLC expression level after 3 hrs by Western blot analysis; type: cell-based
Procedure, shortened: (§2)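 HepG2 cells (2×10^6/well) treated at the indicated concentrations and times. Whole-cell lysates, or nuclear and cytoplasmic fractions, are prepared and quantified by BCA. Samples are run at 40 μg/lane on 12% SDS-PAGE, transferred to nitrocellulose, probed with specific antibodies and HRP secondary (1/5000), and detected by ECL. Where used, LY294002 (15 μM), SP600125 (25 μM) or DTT (400 μM) is added 1 h before compound.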

[4] = biological target: T1, Nuclear factor erythroid 2-related factor 2 (Homo sapiens); experiment: Activation of Nrf2 in human HepG2 cells assessed as increase in GCLM expression level after 3 hrs by Western blot analysis; type: cell-based; procedure, shortened: as §2
[5] = biological target: T1, Nuclear factor erythroid 2-related factor 2 (Homo sapiens); experiment: Activation of Nrf2 in human HepG2 cells assessed as increase in HO-1 expression level after 3 hrs by Western blot analysis; type: cell-based; procedure, shortened: as §2
[6] = biological target: T1, Nuclear factor erythroid 2-related factor 2 (Homo sapiens); experiment: Activation of Nrf2 in human HepG2 cells assessed as increase in Nrf2 expression level after 3 hrs by Western blot analysis; type: cell-based; procedure, shortened: as §2
[7] = biological target: T1, Nuclear factor erythroid 2-related factor 2 (Homo sapiens); experiment: Activation of Nrf2 in human HepG2 cells assessed as increase in Nrf2 expression level at 20 uM by Western blot analysis; type: cell-based; procedure, shortened: as §2
[8] = biological target: T1, Nuclear factor erythroid 2-related factor 2 (Homo sapiens); experiment: Activation of Nrf2 in human HepG2 cells assessed as increase in GCLM expression level at 20 uM by Western blot analysis; type: cell-based; procedure, shortened: as §2
[9] = biological target: T1, Nuclear factor erythroid 2-related factor 2 (Homo sapiens); experiment: Activation of Nrf2 in human HepG2 cells assessed as cytoprotective activity against t-BHP-induced oxidative cell death at 20 uM incubated for 24 hrs followed by compound removal with subsequent incubation with 900 uM of t-BHP for 6 hrs by MTT assay; type: cell-based; procedure, shortened: as §1
[10] = biological target: T1, Nuclear factor erythroid 2-related factor 2 (Homo sapiens); experiment: Activation of Nrf2 in human HepG2 cells assessed as increase in GCLC expression level at 20 uM by Western blot analysis; type: cell-based; procedure, shortened: as §2
[11] = biological target: T1, Nuclear factor erythroid 2-related factor 2 (Homo sapiens); experiment: Activation of Nrf2 in human HepG2 cells assessed as increase in HO-1 expression level at 20 uM by Western blot analysis; type: cell-based; procedure, shortened: as §2

Row | Stability [2] | SMILES | Activity [1] | Activity (HepG2) | further results
1 | – | COc1cccc(OC)c1/C=C/C(=O)C(C)(C)C(=O)/C=C/c1c(OC)cccc1OC | Active | Non-Toxic | –
2 | Unstable | COc1cc(/C=C/C(=O)CC(=O)/C=C/c2ccc(O)c(OC)c2)ccc1O [CURCUMIN] | Active | Non-Toxic | –
3 | Unstable | CC(C)(C(=O)/C=C/c1ccccc1)C(=O)/C=C/c1ccccc1 | Active | Non-Toxic | Activity [3]: inactive; Activity [4]: inactive; Activity [5]: inactive; Activity [6]: inactive
4 | Stable | COc1cc(/C=C/C(=O)C(C)(C)C(=O)/C=C/c2ccc(O)c(OC)c2)ccc1O | Active | Non-Toxic | –
5 | – | CC(C)(C)c1cc(O)ccc1O | – | – | Activity [7]: Active; Activity [8]: Active; Activity [9]: Active; Activity [10]: Active; Activity [11]: Active
6 | – | COc1cc(/C=C/C(=O)C(C)(C)C(=O)/C=C/c2cc(OC)c(OC)c(OC)c2)cc(OC)c1OC | Active | Non-Toxic | –
7 | – | CC(C)(C(=O)/C=C/c1ccccc1O)C(=O)/C=C/c1ccccc1O | Active | Non-Toxic | –
8 | – | CC(C)(C(=O)CCc1ccc(O)c(O)c1)C(=O)CCc1ccc(O)c(O)c1 | Active | Non-Toxic | Activity [3]: inactive; Activity [4]: inactive; Activity [5]: inactive; Activity [6]: inactive
9 | – | COc1cccc(/C=C/C(=O)C(C)(C)C(=O)/C=C/c2cccc(OC)c2)c1 | Active | Non-Toxic | –
10 | – | CC(C)(C(=O)/C=C/c1ccccc1C(F)(F)F)C(=O)/C=C/c1ccccc1C(F)(F)F | Active | Non-Toxic | –
11 | Unstable | COc1ccc(/C=C/C(=O)C(C)(C)C(=O)/C=C/c2ccc(OC)c(OC)c2)cc1OC | Active | Non-Toxic | –
12 | – | COc1ccccc1/C=C/C(=O)C(C)(C)C(=O)/C=C/c1ccccc1OC | Active | Non-Toxic | –
